# Screening data (PubChem BioAssay)
# Hits are enriched below; roughly 1.7% of the tested compounds scored in any of these assays.
# LMPTP block: blocks human LMPTP phosphatase | P24666 | recombinant LMPTP-A, OMFP fluorogenic substrate, fluorescence intensity | inhibition, % at 20 µM | actives 0.22% (n = 360,000) | AID 651560;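 active = compounds that cut the enzyme signal by at least half of the control window in the single-dose screen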;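 also: plate controls were DMSO wells with enzyme plus substrate for no effect and substrate without enzyme for full effect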
# Target sequence (P24666 whole entry, looked up): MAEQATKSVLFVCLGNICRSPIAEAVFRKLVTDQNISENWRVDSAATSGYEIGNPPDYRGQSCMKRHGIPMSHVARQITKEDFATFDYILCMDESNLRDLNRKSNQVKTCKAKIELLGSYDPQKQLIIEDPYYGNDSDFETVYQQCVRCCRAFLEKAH
#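 Test system: LMPTP-A phosphatase enzyme. Amount: LMPTP-A at 0.625 nM final in the reaction. Reagent: OMFP substrate, 400 µM final. Times: 50 min at room temperature. Signal: endpoint fluorescence intensity from OMFP dephosphorylation. Read-out basis: % inhibition. Benchmarks: no-enzyme and uninhibited controls.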
# STEP block: blocks human striatal-enriched tyrosine phosphatase. AID 588621. actives 0.25% (n = 360,000). P54829. inhibition, % at 20 µM. recombinant STEP, OMFP fluorogenic substrate, fluorescence;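 active = inhibition at 20 µM, scaled per plate between control wells, above about 37%, limit read from the data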;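 also: 0% = DMSO with enzyme and substrate and 100% = substrate only without enzyme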
# Target sequence (P54829 whole entry, looked up): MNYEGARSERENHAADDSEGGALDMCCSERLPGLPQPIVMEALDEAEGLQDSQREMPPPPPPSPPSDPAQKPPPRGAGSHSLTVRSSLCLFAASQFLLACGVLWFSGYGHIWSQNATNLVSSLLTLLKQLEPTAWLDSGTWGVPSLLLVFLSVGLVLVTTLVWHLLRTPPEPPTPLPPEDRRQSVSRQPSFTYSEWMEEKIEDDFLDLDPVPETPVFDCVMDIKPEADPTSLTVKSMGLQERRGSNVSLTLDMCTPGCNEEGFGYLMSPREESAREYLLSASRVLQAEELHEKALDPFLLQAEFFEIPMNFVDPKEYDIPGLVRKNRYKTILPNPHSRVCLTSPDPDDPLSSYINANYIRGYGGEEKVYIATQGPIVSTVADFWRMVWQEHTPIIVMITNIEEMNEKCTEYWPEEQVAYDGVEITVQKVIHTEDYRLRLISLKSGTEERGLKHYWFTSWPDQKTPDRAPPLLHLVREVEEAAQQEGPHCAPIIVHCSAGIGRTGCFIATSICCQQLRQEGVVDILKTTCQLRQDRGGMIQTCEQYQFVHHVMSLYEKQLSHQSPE
#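 Test system: STEP tyrosine phosphatase / Reagent: OMFP at 25 µM / Doses: 20 µM, 1% DMSO / Read-out: percent inhibition scaled to no-enzyme and uninhibited-enzyme controls, plate-pattern corrected / Detection: FITC-channel fluorescence of OMFP product / Medium: Bis-Tris buffer pH 6.0, 2.5 mM DTT, 0.005% Tween 20 / Schedule: 20 min at room temperature, dark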
# SUMO1-SIM PPI: alters human SUMO1 binding to SIM partners | P63165 | SUMO1 binding to a labelled peptide, TR-FRET, 1 h | inhibition, % at 20 µM | actives 0.33% (n = 360,000) | AID 602429; in the data active = inhibition above about 37%
# Scp1 inh: inhibitors of human Scp-1 phosphatase. Q9GZU7. Recombinant Scp1, phosphopeptide, malachite green phosphate absorbance. inhibition, % at 20 µM. actives 0.88% (n = 340,000). AID 493091;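 active = inhibition above about 50% at 20 µM, limit read from the data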;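 also: plate controls were DMSO wells with enzyme for no effect and wells lacking enzyme for full effect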
#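 Test system: SCP-1 phosphatase catalytic domain, residues 76-261 | Compound dosing: One concentration, 20 µM, with 1.0% DMSO | Schedule: 45 min room-temperature reaction, 5 min colour, 30 min stabiliser | Detection: Absorbance at 630 nm | Read-out basis: % inhibition of SCP-1 phosphate liberation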
# DNMT1 inh: blocks human DNA methyltransferase DNMT1 | AID 588458 | actives 0.83% (n = 360,000) | DNMT1 molecular beacon, Hinp1I cleavage, fluorescence | inhibition (reported as % activation of signal), % at 10 µM; in the data active = inhibition above about 50%
# Scp1 confirm: Scp-1 (human) inhibition, single-dose confirmed; inhibition, % at 20 µM; AID 540281; actives 61% (n = 2,500); recombinant SCP-1 catalytic domain, phosphate release, malachite green absorbance; shares compounds with Scp1 inh;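 also: plate controls were DMSO with enzyme for no effect and buffer wells lacking enzyme for full effect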
# MG interference: counter-screen for Scp-1 inhibitors: colorimetric interference; 2,500 tested, under 10 active; shares compounds with Scp1 inh; Colorimetric interference counterscreen, malachite green absorbance 630 nm; apparent inhibition (interference), % at 20 µM;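 also: compounds added after enzyme reaction finished so only phosphate colour detection is probed; plate controls were DMSO wells with completed Scp-1 reaction for no effect and substrate wells lacking enzyme for full effect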
# Scp1 DSF: validation of human Scp-1 inhibitors by thermal shift binding; Recombinant SCP1, Sypro Orange thermal shift Tm; AID 540329; thermal shift relative to vanadate control, % at 40 µM; actives 25% (n = 1,500); shares compounds with Scp1 inh;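 active = substances whose mean melting-temperature shift, as a percentage of the reference inhibitor's shift, reaches about 5.3%, limit read from the data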;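 also: 0% = Tm of DMSO wells and 100% = Tm with sodium orthovanadate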
# Active calls of the source: *; / = not tested or not shown.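 The calls were made as follows, unless noted: active = inhibition of at least 30% at 20 µM; inactive = the rest.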
SMILES,LMPTP block,STEP block,SUMO1-SIM PPI,Scp1 inh,DNMT1 inh,Scp1 confirm,MG interference,others
CC/C(=N\NC(=O)CNC(=O)/C=C/c1ccco1)c1ccccc1,0.0,-0.1,1.5,94.4*,9.9,14.5,-6.0,
COc1ccccc1CNC(=O)CSC(=S)N1CCCC1,-0.2,6.0,3.7,-1.9,-4.5,/,/,
Cn1c(SCc2cccc(Br)c2)nnc1-c1ccncc1,0.0,-3.8,1.6,-3.7,0.8,/,/,
O=C(COc1ccccc1Cl)Nc1ccc(C(=O)O)cc1NC(=O)COc1ccccc1Cl,-0.6,-2.1,5.7,3.4,1.9,/,/,
COc1ccc(N2CC(C(=O)Nc3nc4ccccc4s3)CC2=O)cc1 (stereo unspecified),-0.9,0.9,2.6,-4.3,0.2,-3.0,-4.3,
Nc1ccc2cccc(O)c2c1,16.7,1.5,16.7,55.9*,48.9,53.8*,-6.5,Scp1 DSF=12.6*
COc1ccccc1-c1nn2c(-c3ccco3)nnc2s1,6.6,-0.3,6.6,51.4*,17.1,59.9*,-3.8,Scp1 DSF=-6.8
C/C(=N\S(=O)(=O)c1ccc(C)cc1)N1CCCCC1,-0.3,-2.9,0.4,-1.9,4.7,/,/,
COC(=O)c1c(NC(=O)COC(=O)c2ccccc2O)sc2c1CCCCC2,-0.6,1.5,4.2,-5.0,14.6,/,/,
CSc1nnc(-c2cc[n+](C)cc2)n1CCO,-5.0,-4.3,-2.0,66.1*,6.9,9.7,-7.9,
CN(C(=O)CSc1nnnn1C)C1(C#N)CCCCC1,-1.5,1.2,4.9,-7.2,1.8,/,/,
CC1CCC(CN2C(Nc3ccccc3)=NC[C@@H]2C)CC1 (stereo partly specified),-1.5,0.8,4.4,-5.8,2.0,/,/,
C=CCNC(=O)C(=O)Nc1ccc2c(c1)N(S(=O)(=O)c1cccs1)CCC2,0.9,-0.7,2.3,-11.8,-3.0,/,/,
O=c1c(Cc2c(F)cccc2Cl)c(O)ccn1CCc1c[nH]c2ccccc12,-0.3,2.1,4.2,-5.4,-0.9,/,/,
COC(=O)CCC(=O)c1ccn(S(=O)(=O)c2ccccc2)c1,1.6,-1.3,7.5,2.2,4.4,/,/,
Cc1ccc(S(=O)(=O)NN2C(=O)/C(=C/c3ccc(C(=O)O)cc3)SC2=S)cc1,1.9,3.0,-13.4,63.7*,-0.2,4.5,-11.5,
COc1ccc(N(C(=O)Cn2nnc(-c3ccc(Cl)cc3)n2)C(C(=O)NCC2CCCO2)c2ccncc2)cc1 (stereo unspecified),0.1,0.7,1.1,-9.9,-1.8,/,/,
Cc1cc(Cl)ccc1OCC(=O)N[C@@H](Cc1ccccc1)c1nc2ccccc2[nH]1,-1.7,1.4,-2.8,85.7*,6.9,36.2*,-9.8,Scp1 DSF=-24.2
CCCC(NC(=O)c1ccc(Br)o1)c1nc2ccccc2[nH]1 (stereo unspecified),-0.9,2.1,1.3,-2.4,-1.2,/,/,
N/C(=N\OC(=O)c1ccc(Br)cc1)c1cccc([N+](=O)[O-])c1,0.2,1.9,-21.5,64.8*,9.7,62.3*,-18.9,Scp1 DSF=1.3
CCOc1cc(/C=N/N=C2/NC(=O)C(CC(=O)O)S2)ccc1OCc1ccccc1Cl (stereo unspecified),0.9,7.7,-3.2,75.2*,1.2,63.9*,-16.7,Scp1 DSF=-16.8
COc1ccc(Cc2nc3ccc(C(=O)N(C)Cc4nccn4C)cc3o2)cc1,-0.9,-2.9,-3.5,/,-1.8,/,/,
O=C(COC(=O)c1ccc(S(=O)(=O)NCc2ccco2)cc1)Nc1ccc(Cl)cn1,9.2,4.3,9.3,60.4*,40.3,64.5*,-10.6,Scp1 DSF=6.4*
COc1ccc(-n2c(C)cc(/C=C/c3nc(O)c([N+](=O)[O-])c(=O)[nH]3)c2C)cc1,16.1,3.0,8.8,65.5*,44.3,59.3*,-17.5,Scp1 DSF=4.7
Cc1[nH]c2ccccc2c1C(=O)CNc1nccs1,1.2,0.1,-0.3,96.2*,-3.2,-5.6,-6.5,
SMILES,LMPTP block,STEP block,SUMO1-SIM PPI,Scp1 inh,DNMT1 inh,Scp1 confirm,MG interference,others
NC(=O)c1ccc(Oc2ccc3c(c2)CCC3)c([N+](=O)[O-])c1,-0.3,-1.7,-21.0,-4.4,-4.8,/,/,
Cc1ccc(NCc2ccccc2O)cc1,-0.6,-4.1,1.7,-10.7,-1.6,/,/,
O=C1C(=O)N(CCO)C(c2ccccc2)/C1=C(\O)c1ccccc1 (stereo unspecified),-2.6,-0.5,-5.1,57.4*,0.0,-11.1,-12.9,
CCN1CCc2nc(NC(=O)CC(c3ccccc3)c3ccccc3)sc2C1,1.8,6.0,-4.3,-0.6,43.5,/,/,
COc1cc2nc3n(c(=O)c2cc1OC)-c1ncccc1C(=O)NC3Cc1ccccc1 (stereo unspecified),0.2,1.5,0.6,/,7.8,/,/,
O=C(c1ccc(Cl)cc1)C1CCCN(Cc2cccn2-c2ccccn2)C1 (stereo unspecified),-0.9,-1.9,0.8,-2.1,0.9,/,/,
CC(C)C[C@@H]1CN(CCCC[C@H]2CNC(=O)C(=O)N2CCC2CCCCC2)C(=O)C(=O)N1CC1CCCCC1,-0.1,/,4.4,/,/,/,/,
O=[N+]([O-])c1ccc(O)c(Nc2ncnc3ccc(Br)cc23)c1,26.1,25.2,-5.1,75.4*,-0.2,42.2*,-18.3,Scp1 DSF=13.7*
COCCNS(=O)(=O)c1cc(-c2nn(C)c(=O)c3ccccc23)ccc1C,0.0,1.5,-1.2,-3.6,2.3,/,/,
c1ccc2sc(-c3ccncc3)nc2c1,-1.7,0.3,-11.5,-10.4,-1.7,/,/,
Cc1ccn2c(=O)nc(SCC(=O)NCc3ccco3)nc2c1,0.6,1.1,10.8,71.7*,10.9,35.3*,-11.4,Scp1 DSF=-15.5
Cc1cc(C)c(NC(=O)COc2nc3ccccc3nc2C)c(C)c1,-1.6,0.2,-1.1,58.4*,-0.1,-18.1,-13.4,
Cc1cccc(N2CCN(c3ccc(NC(=O)/C=C(/C(=O)O)c4ccccc4)cc3)CC2)c1,-1.0,2.5,-1.4,58.0*,0.4,71.5*,-9.8,Scp1 DSF=-4.8
CNc1nc(Oc2cccc(NC(C)=O)c2)c2sccc2n1,2.4,-0.3,-5.6,/,3.2,/,/,
C/C(=N\NC(=O)c1cc(Br)ccc1O)c1cccc(NC(=O)c2ccccc2F)c1,3.9,9.0,15.3,86.1*,1.8,78.9*,-12.6,Scp1 DSF=5.8*
Cc1ccc(C(=O)COC(=O)[C@@H](NC(=O)c2ccco2)C(C)C)s1,0.4,0.0,-4.6,8.0,11.8,/,/,
